Laboratory results from ChEMBL document CHEMBL1147968, “Novel lbeta-methylcarbapenems having cyclic sulfonamide moieties: synthesis and evaluation of in vitro antibacterial activity” (2007).
Converted amounts (≈) assume the structure as drawn.

Legend:
Type in all cases: functional
Staphylococcus aureus = assay: Antibacterial activity against Staphylococcus aureus 1218 after 18 to 24 hrs by agar dilution method
Outline: (§1)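 MICs were determined by agar dilution on test agar. An overnight tryptosoy broth culture was diluted in the same broth to about 10⁶ cells/mL and spotted with an inoculating device onto agar containing serial twofold dilutions of compound. Plates were incubated at 37 °C for 18–20 h, and the MIC was the lowest concentration with no visible growth.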

Staphylococcus = assay: Antibacterial activity against coagulase negative Staphylococcus after 18 to 24 hrs by agar dilution method
Outline: (§2)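 Agar dilution on test agar holding serial twofold dilutions of compound. Overnight tryptosoy broth cultures were diluted in the same broth to about 10⁶ cells/mL and spotted with an inoculating device. Plates were incubated at 37 °C for 18–20 h.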

Enterococcus faecalis = assay: Antibacterial activity against Enterococcus faecalis 2347 after 18 to 24 hrs by agar dilution method; outline: as §1
Streptococcus pyogenes = assay: Antibacterial activity against Streptococcus pyogenes 9889 after 18 to 24 hrs by agar dilution method; outline: as §2
Streptococcus agalactiae = assay: Antibacterial activity against Streptococcus agalactiae 32 after 18 to 24 hrs by agar dilution method; outline: as §1
Streptococcus pneumoniae = assay: Antibacterial activity against Streptococcus pneumoniae 0025 after 18 to 24 hrs by agar dilution method; outline: as §1
Haemophilus influenzae = assay: Antibacterial activity against Haemophilus influenzae 1210 after 18 to 24 hrs by agar dilution method; outline: as §1
Escherichia coli = assay: Antibacterial activity against Escherichia coli 04 after 18 to 24 hrs by agar dilution method; outline: as §1
Klebsiella pneumoniae = assay: Antibacterial activity against Klebsiella pneumoniae 523 after 18 to 24 hrs by agar dilution method; outline: as §1
Citrobacter freundii = assay: Antibacterial activity against Citrobacter freundii 323 after 18 to 24 hrs by agar dilution method; outline: as §1
Enterobacter cloacae = assay: Antibacterial activity against Enterobacter cloacae 34 after 18 to 24 hrs by agar dilution method; outline: as §1
Serratia marcescens = assay: Antibacterial activity against Serratia marcescens 3349 after 18 to 24 hrs by agar dilution method; outline: as §1
Acinetobacter baumannii = assay: Antibacterial activity against Acinetobacter baumannii 2289 after 18 to 24 hrs by agar dilution method; outline: as §1
Pseudomonas aeruginosa = assay: Antibacterial activity against Pseudomonas aeruginosa 5455 after 18 to 24 hrs by agar dilution method; outline: as §1

| MIC (Staphylococcus aureus) [µg/mL] | MIC (Staphylococcus) [µg/mL] | MIC (Enterococcus faecalis) [µg/mL] | MIC (Streptococcus pyogenes) [µg/mL] | MIC (Streptococcus agalactiae) [µg/mL] | MIC (Streptococcus pneumoniae) [µg/mL] | MIC (Haemophilus influenzae) [µg/mL] | MIC (Escherichia coli) [µg/mL] | MIC (Klebsiella pneumoniae) [µg/mL] | MIC (Citrobacter freundii) [µg/mL] | MIC (Enterobacter cloacae) [µg/mL] | MIC (Serratia marcescens) [µg/mL] | MIC (Acinetobacter baumannii) [µg/mL] | MIC (Pseudomonas aeruginosa) [µg/mL] | Compound |
| --- | --- | --- | --- | --- | --- | --- | --- | --- | --- | --- | --- | --- | --- | --- |
| 3.12 (≈ 6.99 µM) | 0.098 (≈ 0.219 µM) | 6.25 (≈ 14 µM) | 0.01 (≈ 0.0224 µM) | 0.02 (≈ 0.0448 µM) | 0.02 (≈ 0.0448 µM) | 6.25 (≈ 14 µM) | 0.049 (≈ 0.11 µM) | 0.049 (≈ 0.11 µM) | 0.049 (≈ 0.11 µM) | 0.049 (≈ 0.11 µM) | 0.049 (≈ 0.11 µM) | 12.5 (≈ 28 µM) | 0.781 (≈ 1.75 µM) | C[C@@H](O)C1C(=O)N2C(C(=O)O)=C(S[C@@H]3CN[C@H](CN4CCNS4(=O)=O)C3)[C@H](C)C12 (stereo partly drawn) |
| 12.5 (≈ 27.1 µM) | 0.098 (≈ 0.213 µM) | 6.25 (≈ 13.6 µM) | 0.02 (≈ 0.0434 µM) | 0.02 (≈ 0.0434 µM) | 0.02 (≈ 0.0434 µM) | 6.25 (≈ 13.6 µM) | 0.049 (≈ 0.106 µM) | 0.098 (≈ 0.213 µM) | 0.049 (≈ 0.106 µM) | 0.049 (≈ 0.106 µM) | 0.098 (≈ 0.213 µM) | 12.5 (≈ 27.1 µM) | 3.12 (≈ 6.78 µM) | C[C@@H](O)C1C(=O)N2C(C(=O)O)=C(S[C@@H]3CN[C@H](CN4CCN(C)S4(=O)=O)C3)[C@H](C)C12 (stereo partly drawn) |
